# Assay results published in ChEMBL document CHEMBL2331224 (J Med Chem, 2013).
# Calls of active or inactive are those of the source. No cut-off for these calls is given here.
# Assays:
# [1] = test system: Mus musculus; experiment: Hepatotoxicity in ICR mouse assessed as increase in ALP level at 30 mg/kg, po for 7 days; type: toxicity, organism-based; design: dose 30 mg/kg, route oral; conditions: in vivo, 168 h
# Outline: (§1)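 Male ICR mice, 6−7 weeks old, four per cage, grouped by body weight. Oral 30 mg/kg or vehicle (1% ethanol/0.5% CMC in water, 10 mL/kg) once daily for 7 days, body weight recorded daily. After overnight fasting, mice were weighed under ether, and liver was removed and weighed. Serum was analysed on a dry-chemistry analyser for TG, TCHO, ALP, CRE, BUN and other markers. n = 7−23, ANOVA.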
# [2] = test system: Mus musculus; experiment: Toxicity against KKAy mouse assessed as creatinine level at 10 mg/kg/day, po for 14 days (reference value: 0.2 mg/dl); type: organism-based; design: route oral; conditions: in vivo, 336 h
# [3] = test system: Mus musculus; experiment: Toxicity against KKAy mouse assessed as blood urea nitrogen level at 10 mg/kg/day, po for 14 days (reference value: 21.9 +/- 1.1 mg/dL); type: organism-based; design: route oral; conditions: in vivo, 336 h
# [4] = test system: Mus musculus; experiment: Toxicity against KKAy mouse assessed as plasma ALP level at 10 mg/kg/day, po for 14 days (reference value: 358.2 +/- 43.1 IU); type: organism-based; design: route oral; conditions: in vivo, 336 h
# [5] = test system: Mus musculus; experiment: Antidiabetic activity in KKAy mouse assessed as reduction in water intake on day 3 to 12 at 10 mg/kg/day, po for 14 days relative to control; type: functional, organism-based
# Outline: (§2)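 Male KK-A^y mice, housed singly after 6 weeks' acclimation and grouped by blood glucose. Oral 10 mg/kg/day or vehicle (1% ethanol/0.5% CMC in water, 10 mL/kg) for 14 days. Body weight, food and water intake were followed. Fed blood glucose was taken from the tail vein by the glucose oxidase method. n = 4−5, ANOVA.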
# [6] = test system: Mus musculus; experiment: Antidiabetic activity in KKAy mouse assessed as reduction in blood glucose level on day 4 to 12 at 10 mg/kg/day, po for 14 days; type: functional, organism-based; outline: as §2
# [7] = test system: Mus musculus; experiment: Antidiabetic activity in KKAy mouse at 10 mg/kg/day, po for 14 days measured on day 15 by oral glucose tolerance test relative to control; type: functional, organism-based
# Outline: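 On day 15, KK-A^y mice dosed orally at 10 mg/kg/day for 14 days were fasted 17 h and given oral glucose at 1 g/kg. Blood glucose was read by glucose oxidase at 0, 15, 30, 45, 60, 90 and 120 min. n = 4−5.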
# [8] = test system: Rattus norvegicus; experiment: Toxicity in Sprague-Dawley rat assessed as enlargement of spleen at 30 mg/kg, po for 28 days; type: organism-based; design: dose 30 mg/kg, route oral; conditions: in vivo, 672 h
# Outline: (§3)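 Male and female SD rats, four weeks old on arrival, two per cage. Oral 30 mg/kg/day or vehicle (1% ethanol/0.5% CMC in water, 5 mL/kg) for 28 days, body weight recorded daily. After overnight fasting and isoflurane anaesthesia, liver, brain, kidney, spleen and testis were weighed, and serum was collected (2000g, 10 min, 4 °C) for blood chemistry.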
# [9] = test system: Rattus norvegicus; experiment: Toxicity in Sprague-Dawley rat assessed as change in body weight at 30 mg/kg, po for 28 days; type: organism-based; design: dose 30 mg/kg, route oral; conditions: in vivo, 672 h; outline: as §3
# [10] = test system: Mus musculus; experiment: Toxicity in ICR mouse assessed as weight gain at 30 mg/kg/day, po for 7 days relative to control; type: organism-based; design: route oral; conditions: in vivo, 168 h; outline: as §1
# [11] = target: T1, Retinoic acid receptor RXR-alpha (Homo sapiens) (UniProt P19793); experiment: Partial agonist activity at human RXRalpha by luciferase reporter gene assay
# T1 sequence (whole entry): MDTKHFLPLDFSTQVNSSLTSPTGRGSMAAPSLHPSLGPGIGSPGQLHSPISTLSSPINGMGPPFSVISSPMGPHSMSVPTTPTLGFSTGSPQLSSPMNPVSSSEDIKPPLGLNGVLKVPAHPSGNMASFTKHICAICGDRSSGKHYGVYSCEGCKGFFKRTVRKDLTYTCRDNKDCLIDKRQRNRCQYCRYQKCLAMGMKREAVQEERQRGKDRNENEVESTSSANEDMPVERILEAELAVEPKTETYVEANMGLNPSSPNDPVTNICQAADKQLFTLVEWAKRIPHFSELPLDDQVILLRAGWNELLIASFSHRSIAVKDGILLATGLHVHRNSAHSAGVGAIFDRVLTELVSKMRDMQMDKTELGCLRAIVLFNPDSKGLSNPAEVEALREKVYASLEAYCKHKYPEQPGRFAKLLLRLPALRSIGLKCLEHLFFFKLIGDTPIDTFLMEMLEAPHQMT
# Outline: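 COS-1 cells transfected with RXRα, luciferase reporter under RXR response element, and SEAP control; cells seeded ~2.0 × 10⁴/well with compound (DMSO below 1%), 18 h at 37 °C, 5% CO₂. Luciferase normalized to SEAP, expressed relative to 1 μM LGD1069 as 100%; EC₅₀ from full dose-response curves; triplicate, three experiments.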
# [12] = target: RXR alpha/PPAR gamma (Homo sapiens) (UniProt P37231+P19793); experiment: Transactivation of PPARgamma/RXRalpha (unknown origin) by luciferase reporter gene assay relative to TIPP703; type: protein-complex assay
# Outline: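 Heterodimer reporter in COS-1 cells co-transfected with RXRα (0.5 μg), partner receptor (LXRα for line 2, PPARγ for line 3; 0.5 μg), partner response element-luciferase (4.0 μg), and SEAP. Compound (DMSO below 1%) with ~2.0 × 10⁴ cells/well, 18 h, 37 °C; luciferase normalized to SEAP; triplicate, three runs.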
# [13] = target: T2, Retinoic acid receptor RXR-beta (Homo sapiens) (UniProt P28702); experiment: Partial agonist activity at RXRbeta (unknown origin) by luciferase reporter gene assay relative to LGD1069
# T2 sequence (whole entry): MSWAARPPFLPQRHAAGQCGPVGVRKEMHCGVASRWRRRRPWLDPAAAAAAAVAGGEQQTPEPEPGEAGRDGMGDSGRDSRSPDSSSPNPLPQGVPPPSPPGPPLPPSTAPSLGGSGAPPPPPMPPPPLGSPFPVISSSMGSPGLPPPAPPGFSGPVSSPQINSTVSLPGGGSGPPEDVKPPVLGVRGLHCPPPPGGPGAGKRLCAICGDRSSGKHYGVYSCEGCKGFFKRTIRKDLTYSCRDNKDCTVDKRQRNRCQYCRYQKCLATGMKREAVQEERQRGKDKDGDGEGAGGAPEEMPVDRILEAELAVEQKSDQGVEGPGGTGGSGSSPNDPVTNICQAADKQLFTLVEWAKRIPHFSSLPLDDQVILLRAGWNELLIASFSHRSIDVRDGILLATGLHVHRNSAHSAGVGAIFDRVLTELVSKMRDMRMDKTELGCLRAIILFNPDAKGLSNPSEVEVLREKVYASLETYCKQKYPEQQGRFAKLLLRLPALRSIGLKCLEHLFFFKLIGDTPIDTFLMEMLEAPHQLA
# [14] = test system: Plasma; experiment: Plasma concentration in ICR mouse at 30 mg/kg, po by HPLC analysis; type: ADME, organism-based; design: dose 30 mg/kg, route oral; conditions: read-out: Cp, in vivo
# Outline: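 Six-week-old male ICR mice (n = 6−9) got a single oral 30 mg/kg dose in 1% ethanol/0.5% CMC in water, 10 mL/kg. Plasma was extracted with ethyl acetate and reconstituted in methanol. Reversed-phase HPLC (ODS-3, 40 °C, methanol:33.3 mM ammonium acetate pH 5.0 85:15, UV 280 nm), quantified against an authentic-compound calibration plot.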
# [15] = test system: Mus musculus; experiment: Toxicity in ICR mouse assessed as development of hepatomegaly at 30 mg/kg/day, po for 7 days; type: organism-based; design: route oral; conditions: in vivo, 168 h; outline: as §1
compound,measurement,setting,value
Cc1cc2c(cc1-n1c(C(F)(F)F)nc3cc(C(=O)O)ccc31)C(C)(C)CCC2(C)C,Activity,[1],Toxic
same,Activity,[2],0.2 mg/dL
same,Activity,[3],22.5 mg/dL
same,Activity,[4],554 IU
same,Activity,[5],Active
same,Activity,[6],Active
same,Activity,[7],inactive
same,Activity,[8],Toxic
same,Activity,[9],Non-toxic
same,Activity,[10],Non-toxic
same,Activity,[11],Active
same,Activity,[12],Active
same,Activity,[13],Active
same,concentration,[14],> 6 µM
same,Activity,[15],Toxic
